Measurements as given in the M2OR odorant receptor database.

Assays:
Conditions in all cases: stereoisomer not certain
OR1A2 S155N = tested on: OR1A2 S155N
Procedure, shortened: (§1)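 Assay methods differ from source to source, frequently being transient luciferase assays in mammalian cell lines. For each receptor–molecule pair, the label responsive (active) applies when the original authors judged the measured signal statistically different from baseline, and non-responsive (inactive) applies otherwise.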

OR1A2 T154A S155N = tested on: OR1A2 T154A S155N
Procedure, shortened: as §1

OR1A2 T154A = tested on: OR1A2 T154A
Chain of OR1A2 T154A (as listed by the source, stated change not applied): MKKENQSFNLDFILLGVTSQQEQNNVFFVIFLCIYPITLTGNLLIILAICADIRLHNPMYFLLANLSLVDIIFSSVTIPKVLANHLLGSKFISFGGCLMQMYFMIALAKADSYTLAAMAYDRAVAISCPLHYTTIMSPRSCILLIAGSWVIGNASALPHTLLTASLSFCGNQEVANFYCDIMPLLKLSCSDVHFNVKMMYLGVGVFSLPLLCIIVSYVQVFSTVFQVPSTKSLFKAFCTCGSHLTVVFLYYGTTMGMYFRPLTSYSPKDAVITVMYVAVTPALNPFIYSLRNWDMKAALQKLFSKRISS
Procedure, shortened: as §1

OR1A2 T254V = tested on: OR1A2 T254V
Chain of OR1A2 T254V (as listed by the source, stated change not applied): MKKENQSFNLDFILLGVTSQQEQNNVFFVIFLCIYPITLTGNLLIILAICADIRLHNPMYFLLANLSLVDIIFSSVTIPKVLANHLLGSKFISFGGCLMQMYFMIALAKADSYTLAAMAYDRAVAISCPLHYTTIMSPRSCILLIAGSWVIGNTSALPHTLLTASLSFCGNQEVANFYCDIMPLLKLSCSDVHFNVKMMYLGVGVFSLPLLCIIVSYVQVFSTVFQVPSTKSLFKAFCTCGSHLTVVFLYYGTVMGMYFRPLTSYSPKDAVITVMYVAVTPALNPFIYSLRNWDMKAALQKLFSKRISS
Procedure, shortened: as §1

OR1A2 V205I = tested on: OR1A2 V205I
Chain of OR1A2 V205I (as listed by the source, stated change not applied): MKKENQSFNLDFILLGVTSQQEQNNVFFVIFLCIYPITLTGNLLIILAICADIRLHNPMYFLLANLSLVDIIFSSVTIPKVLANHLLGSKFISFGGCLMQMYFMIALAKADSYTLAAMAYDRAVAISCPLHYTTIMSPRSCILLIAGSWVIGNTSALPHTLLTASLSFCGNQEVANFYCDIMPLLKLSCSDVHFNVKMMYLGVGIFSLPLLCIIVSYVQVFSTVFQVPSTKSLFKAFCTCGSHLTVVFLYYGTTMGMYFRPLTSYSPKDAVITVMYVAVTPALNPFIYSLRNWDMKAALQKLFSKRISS
Procedure, shortened: as §1

OR1A2 V277T = tested on: OR1A2 V277T
Chain of OR1A2 V277T (as listed by the source, stated change not applied): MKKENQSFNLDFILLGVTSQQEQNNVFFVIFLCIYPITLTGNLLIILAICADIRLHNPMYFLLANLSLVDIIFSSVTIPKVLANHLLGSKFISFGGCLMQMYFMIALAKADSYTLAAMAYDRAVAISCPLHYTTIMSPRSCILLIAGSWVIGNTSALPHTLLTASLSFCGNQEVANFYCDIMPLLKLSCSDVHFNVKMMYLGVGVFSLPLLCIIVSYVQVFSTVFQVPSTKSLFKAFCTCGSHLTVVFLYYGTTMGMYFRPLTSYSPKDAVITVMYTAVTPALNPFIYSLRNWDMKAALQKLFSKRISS
Procedure, shortened: as §1

OR1D2 [1] = tested on: OR1D2
Procedure, shortened: as §1
Target sequence in this assay (as listed by the source): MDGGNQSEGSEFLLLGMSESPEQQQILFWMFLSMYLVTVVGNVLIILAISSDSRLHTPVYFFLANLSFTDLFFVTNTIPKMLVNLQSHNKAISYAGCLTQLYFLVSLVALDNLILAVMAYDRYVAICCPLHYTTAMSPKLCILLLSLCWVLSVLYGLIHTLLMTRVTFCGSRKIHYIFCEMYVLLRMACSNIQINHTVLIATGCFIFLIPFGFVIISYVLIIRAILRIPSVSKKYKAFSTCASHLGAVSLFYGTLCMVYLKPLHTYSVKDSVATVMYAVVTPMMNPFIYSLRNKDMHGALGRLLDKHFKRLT

OR1D2 [2] = tested on: OR1D2; remark: listed apart in the source
Procedure, shortened: as §1
Target sequence in this assay (as listed by the source): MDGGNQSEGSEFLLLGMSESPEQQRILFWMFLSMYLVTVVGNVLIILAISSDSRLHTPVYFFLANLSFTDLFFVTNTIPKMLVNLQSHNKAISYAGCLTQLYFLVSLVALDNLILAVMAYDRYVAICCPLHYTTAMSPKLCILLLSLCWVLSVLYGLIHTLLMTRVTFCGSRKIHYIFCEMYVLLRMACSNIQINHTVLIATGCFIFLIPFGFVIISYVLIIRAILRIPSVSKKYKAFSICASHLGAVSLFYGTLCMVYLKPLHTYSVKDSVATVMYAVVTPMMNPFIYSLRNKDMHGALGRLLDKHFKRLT

OR1D2 [3] = tested on: OR1D2; remark: listed apart in the source
Procedure, shortened: as §1
Target sequence in this assay (as listed by the source): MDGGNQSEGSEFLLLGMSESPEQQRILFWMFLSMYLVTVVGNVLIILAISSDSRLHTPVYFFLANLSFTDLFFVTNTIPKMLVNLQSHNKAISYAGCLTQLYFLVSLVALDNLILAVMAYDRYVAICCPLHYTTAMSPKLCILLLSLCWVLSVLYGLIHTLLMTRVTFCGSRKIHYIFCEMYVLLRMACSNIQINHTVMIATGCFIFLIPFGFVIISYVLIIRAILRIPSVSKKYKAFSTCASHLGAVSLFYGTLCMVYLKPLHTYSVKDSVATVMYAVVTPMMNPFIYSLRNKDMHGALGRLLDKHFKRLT

OR1D2 [4] = tested on: OR1D2; remark: listed apart in the source
Procedure, shortened: as §1
Target sequence in this assay (as listed by the source): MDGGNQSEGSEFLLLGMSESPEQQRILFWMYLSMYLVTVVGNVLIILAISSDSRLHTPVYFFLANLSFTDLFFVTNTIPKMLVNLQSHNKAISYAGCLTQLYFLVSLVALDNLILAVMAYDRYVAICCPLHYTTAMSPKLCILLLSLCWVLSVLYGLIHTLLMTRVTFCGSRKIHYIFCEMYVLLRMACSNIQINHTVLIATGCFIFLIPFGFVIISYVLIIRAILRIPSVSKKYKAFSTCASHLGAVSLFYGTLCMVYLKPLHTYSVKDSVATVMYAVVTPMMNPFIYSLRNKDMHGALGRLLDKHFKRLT

OR1E3 (Homo sapiens) = OR1E3 (Homo sapiens) (UniProt Q8WZA6)
Chain of OR1E3 (Homo sapiens) (Q8WZA6 whole entry): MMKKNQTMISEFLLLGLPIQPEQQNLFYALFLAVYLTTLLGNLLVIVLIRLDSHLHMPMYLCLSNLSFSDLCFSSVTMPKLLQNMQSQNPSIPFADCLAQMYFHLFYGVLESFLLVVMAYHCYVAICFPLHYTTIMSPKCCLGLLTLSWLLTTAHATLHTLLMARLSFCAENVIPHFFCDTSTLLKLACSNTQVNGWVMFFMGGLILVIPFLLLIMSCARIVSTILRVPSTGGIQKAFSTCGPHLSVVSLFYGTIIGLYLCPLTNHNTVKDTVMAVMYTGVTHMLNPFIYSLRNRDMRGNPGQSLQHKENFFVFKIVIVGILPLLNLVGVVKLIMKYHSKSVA
Procedure, shortened: as §1

Measured: odorant receptor agonist call

Chain of OR1A2 S155N (as listed by the source, stated change not applied): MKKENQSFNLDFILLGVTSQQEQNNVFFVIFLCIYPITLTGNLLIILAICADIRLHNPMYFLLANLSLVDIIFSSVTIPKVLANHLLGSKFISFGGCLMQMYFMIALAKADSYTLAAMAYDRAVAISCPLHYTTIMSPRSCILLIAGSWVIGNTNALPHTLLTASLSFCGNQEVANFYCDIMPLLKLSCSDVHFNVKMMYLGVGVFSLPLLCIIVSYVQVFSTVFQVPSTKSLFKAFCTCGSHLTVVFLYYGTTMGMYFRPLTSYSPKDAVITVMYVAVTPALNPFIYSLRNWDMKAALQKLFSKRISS

CC(C)=CCCC(C)CCO (configuration not stated)
inactive: OR1A2 S155N | OR1A2 T154A S155N | OR1A2 T154A | OR1A2 T254V | OR1A2 V205I | OR1A2 V277T

CC(C=O)Cc1ccc(C(C)(C)C)cc1 (configuration not stated)
inactive: OR1D2 [1] | OR1D2 [2] | OR1D2 [3] | OR1D2 [4]

CC1CCCCCCCCCCCCC(=O)C1 (configuration not stated)
inactive: OR1E3 (Homo sapiens)

CC(=O)c1c(C)c([N+](=O)[O-])c(C(C)(C)C)c([N+](=O)[O-])c1C
inactive: OR1E3 (Homo sapiens)
